Activity calls are given as the source filed them.
Columns and labels:
HT-29 [1] = test: Anticancer activity against human HT-29 cells xenografted in athymic nude mouse assessed as median time to end point at 20 mg/kg, iv qd for 29 days; format: functional
Method in brief: (§1)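 Male athymic nude mice carrying human HT-29 colorectal adenocarcinoma xenografts, with a vehicle-treated control group. Dosing was 20 mg/kg given either i.v. once daily (qd) to the end of the study or i.v./i.p. twice daily (bid) to the end. Read-outs were median time to endpoint (TTE), maximum group body weight loss and treatment-related deaths. Significance threshold was P < 0.05.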

[2] = (§2) Upregulation of Cdt1 expression in human CL1-5 cells at 0.01 ug/mL by RT-PCR analysis after 24 to 48 hrs by Western blot; format: functional, cell-based
Method in brief: (§3)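 CL1-5 cells were exposed to the test agent for 24 and 48 h. Cdt1 and CDC6 protein levels were then assessed by Western blot.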

[3] = Toxicity against athymic nude mouse xenografted with human HT-29 cells assessed as mortality at 20 mg/kg, iv bid measured on day 19; format: organism-based; set-up: dose 20 mg/kg, route intravenous; conditions: in vivo, read-out: Activity; method in brief: as §1
HUVEC = test: Toxicity against HUVEC; format: cell-based; conditions: human
[4] = as §2; format: functional, cell-based; method in brief: as §3; remark: listed apart in the source
KB = test: Anticancer activity against human KB cells after 72 hrs by sulforhodamine B assay; format: functional
[5] = Toxicity against athymic nude mouse xenografted with human HT-29 cells assessed as mortality at 20 mg/kg, iv qd measured on day 12; format: organism-based; set-up: dose 20 mg/kg, route intravenous; conditions: in vivo, read-out: Activity; method in brief: as §1
A549 = test: Anticancer activity against human A549 cells after 72 hrs by sulforhodamine B assay; format: functional; conditions: A549, 72 h
HT-29 [6] = test: Anticancer activity against human HT-29 cells xenografted in athymic nude mouse assessed as median time to end point at 20 mg/kg, iv bid for 29 days; format: functional
Method in brief: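 Male athymic nude mice bearing HT-29 human colorectal adenocarcinoma xenografts. Drug dosed i.v./i.p. at 20 mg/kg twice daily (bid) to end of study. A vehicle-treated group served as control. The read-out was median time to endpoint (TTE) per group, with maximum group body weight loss and treatment-related deaths tracked. Significance was judged at P < 0.05.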

[7] = Upregulation of CDC6 expression in human CL1-5 cells at 0.01 ug/mL by RT-PCR analysis after 24 to 48 hrs; format: functional, cell-based
[8] = Upregulation of Cdt1 expression in human CL1-5 cells at 0.01 ug/mL by RT-PCR analysis after 24 to 48 hrs; format: functional, cell-based
HT-29 [9] = test: Anticancer activity against human HT-29 cells xenografted in athymic nude mouse assessed as median time to end point at 20 mg/kg, ip bid for 29 days; format: functional; conditions: route intraperitoneal; method in brief: as §1
HCT-8 = test: Anticancer activity against human HCT8 cells after 72 hrs by sulforhodamine B assay; format: functional; conditions: HCT-8, 72 h
DU-145 = test: Anticancer activity against human DU145 cells after 72 hrs by sulforhodamine B assay; format: functional; conditions: DU-145, 72 h

## COc1ccc2c3c(c4cc(OC)c(OC)cc4c2c1)C[C@H]1COCCN1C3
HT-29 [1]
  Time: 21.3 days
[2]
  Activity: inactive
[3]
  mortality: 7.2%
HUVEC
  GI50: 320 nM
[4]
  Activity: inactive
KB
  GI50: 37 nM
[5]
  mortality: 1.1%
A549
  GI50: 23 nM
HT-29 [6]
  Time: 20.9 days
[7]
  Activity: inactive
[8]
  Activity: inactive
HT-29 [9]
  Time: 20.9 days
HCT-8
  GI50: 9 nM
DU-145
  GI50: 67 nM

Source: ChEMBL document CHEMBL1811876 (J Med Chem, 2011)
